Data set [1] deals with Rattus norvegicus. As to the kind of experiment: Rat PCA Test(50% inhibition of spot areas)in the female albino rats after (ip) administration in 10% aqueous acacia gum; value ranges from 25-150. The data set is classed as functional. To be noted: read-out: ID50 (the source's name). Put shortly: (§1)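 Female albino rats (200–250 g) received intradermal ventral injections of rat anti-egg-albumin antiserum; donors were raised with egg albumin im plus H. pertussis ip, and serum was taken at 12 days. 24 h later, compound was given ip in 10% acacia gum (10 mL/kg), 10 rats/group. Challenge 30 min later was iv 0.3% egg albumin plus 1% Evans blue. Blued areas were measured 30 min after challenge.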

Data set [2] can be described thus: In vivo toxic effect was determined in mouse after intraperitoneal administration with 10% aqueous acacia gum; value ranges from 0.29-0.60. Type of data set: toxicity, organism-based. To be noted: ip. In outline:
(§2)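 Female albino mice (20-30 g), 10 animals per dose, dosed intraperitoneally with compound in solution or suspension; compounds tested as salts unless noted. Mortality was recorded over 7 days.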

Data set [3] can be described thus: In vivo toxic effect was determined in mouse after oral administration with 10% aqueous acacia gum; value ranges from 0.86-1.66. The data set is classed as toxicity, organism-based. In outline: (§3)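 Female albino mice, 20-30 g. Compound given orally as solution or suspension in 10% aqueous acacia gum, 10 animals per dose. Deaths recorded over 7 days.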
The subject of data set [4] is Cavia porcellus. Kind of data set: Antibronchospatic activity determined by histamine stimulated bronchospasm inhibition in guinea pigs after(i.v.) administration. Type of data set: functional, Bronchiole. Put shortly:
(§4)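 Guinea pigs, Konzett–Rössler preparation. Bronchospasm was induced with histamine. Compound was given iv (1 mL/kg) 1 min before the agonist, dissolved in saline or saline with slight excess HCl or CH3SO3H (pH 3.5–4). Three doses were tested in duplicate, chosen to give 20–90% inhibition. ID75 was read graphically from log dose–response curves.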

The nature of data set [5]: In vivo toxic effect was determined in mouse after intraperitoneal administration with 10% aqueous acacia gum; value ranges from 0.72-1.13. The data set is classed as toxicity, organism-based. The note with it: ip. Put shortly:
as §2

Data set [6] relates to Rattus norvegicus. Kind of data set: Rat PCA Test(50% inhibition of spot areas)in the female albino rats after (ip) administration in 10% aqueous acacia gum;Value ranges from (81-186). The data set is classed as functional. The note with it: read-out: ID50 (the source's name). Put shortly: (§5)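 Antiserum came from female rats given 1% egg albumin in 0.9% NaCl intramuscularly plus Haemophilus pertussis vaccine (2 × 10^10 organisms) intraperitoneally, and was collected 12 days later. Recipient rats (200-250 g) got it intradermally at a ventral site. After 24 h, groups of 10 received vehicle or compound ip. At 30 min they were challenged iv with 0.3% egg albumin plus 1% Evans blue. Blued skin areas were measured 30 min later.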

For data set [7], the system named is Rattus norvegicus. As to the kind of experiment: Inhibition of mast cell degranulation was assessed in female albino rats at a dose of 45 umol/kg iv. The data set is classed as functional.
Data set [8] relates to Rattus norvegicus. Kind of data set: Rat PCA Test(50% inhibition of spot areas)in the female albino rats after (ip) administration in 10% aqueous acacia gum; value ranges from 24-51. Type of data set: functional. To be noted: read-out: ID50 (the source's name). Put shortly:
as §1

The test system of data set [9] is Rattus norvegicus. As to the kind of experiment: Rat PCA Test(50% inhibition of spot areas)in the female albino rats after oral administration in 10% aqueous acacia gum; value ranges from 13-117. To be noted: read-out: ID50 (the source's name). The data set is classed as functional. In outline: (§6)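 Female rats (200-250 g) were passively sensitized by ventral intradermal anti-egg-albumin antiserum. This was raised in rats by intramuscular 1% egg albumin plus ip H. pertussis vaccine, with serum taken at 12 days. After 24 h, groups of 10 were dosed orally with compound or vehicle (10 mL/kg). At 60 min, iv challenge used 0.3% egg albumin with 1% Evans blue. Blued areas were measured after 30 min.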

Data set [10] in a line: In vivo toxic effect was determined in mouse after oral administration with 10% aqueous acacia gum; value ranges from 2.50-3.50. Type of data set: toxicity, organism-based. Put shortly:
as §3

The nature of data set [11]: In vivo toxic effect was determined in mouse after intraperitoneal administration with 10% aqueous acacia gum; value ranges from 1-1.40. Type of data set: toxicity, organism-based. The note with it: ip. In outline:
as §2

A short description of data set [12]: In vivo toxic effect was determined in mouse after intraperitoneal administration with 10% aqueous acacia gum; value ranges from 0.40-1.72. Type of data set: toxicity, organism-based. To be noted: ip. In outline:
as §2

Data set [13] in a line: In vivo toxic effect was determined in mouse after oral administration with 10% aqueous acacia gum; value ranges from 0.67-1.21. The data set is classed as toxicity, organism-based. Put shortly: as §3
Data set [14] relates to Rattus norvegicus. As to the kind of experiment: Inhibition of mast cell degranulation was assessed in female albino rats at a dose of 43 umol/kg iv. The data set is classed as functional.
Data set [15] relates to Cavia porcellus. As to the kind of experiment: Antibronchospatic activity was determined by inhibition of histamine stimulated bronchospasm in guinea pigs after (i.v.) administration. The data set is classed as functional, Bronchiole. Put shortly:
as §4

Data set [16] has as its system Rattus norvegicus. As to the kind of experiment: Rat PCA Test(50% inhibition of spot areas)in the female albino rats after (ip) administration in 10% aqueous acacia gum; value ranges from 41.2-87.3. To be noted: read-out: ID50 (the source's name). Type of data set: functional. Put shortly:
as §1

Data set [17] relates to Rattus norvegicus. Kind of data set: Rat PCA Test(50% inhibition of spot areas)in the female albino rats after oral administration in 10% aqueous acacia gum. Type of data set: functional. The note with it: read-out: ID50 (the source's name). Put shortly: as §6
Data set [18] in a line: In vivo toxicity in mouse after oral administration with 10% aqueous acacia gum. The data set is classed as organism-based. In outline:
as §3

The subject of a further data set is Mus musculus. As to the kind of experiment: In vivo toxic effect was determined in mouse after intraperitoneal administration with 10% aqueous acacia gum; NA means poorly absorbed. The note with it: ip. The data set is classed as toxicity, organism-based. Put shortly:
as §2

For data set [19], the system named is Rattus norvegicus. Kind of data set: Rat PCA Test(50% inhibition of spot areas)in the female albino rats after (ip) administration in 10% aqueous acacia gum; value ranges from 96-124. Type of data set: functional. The note with it: read-out: ID50 (the source's name). Put shortly: as §5
The test system of data set [20] is Rattus norvegicus. Kind of data set: Inhibition of mast cell degranulation was assessed in female albino rats at a dose of 26 umol/kg iv. Type of data set: functional.
In data set [21] the test system is Rattus norvegicus. Kind of data set: Rat PCA Test(50% inhibition of spot areas)in the female albino rats after (ip) administration in 10% aqueous acacia gum; value ranges from 34-42. The note with it: read-out: ID50 (the source's name). The data set is classed as functional. In outline: as §1
Data set [22] in a line: In vivo toxic effect was determined in mouse after intraperitoneal administration with 10% aqueous acacia gum; value ranges from 0.61-0.99. Type of data set: toxicity, organism-based. The note with it: ip. In outline:
as §2

The nature of data set [23]: In vivo toxic effect was determined in mouse after oral administration with 10% aqueous acacia gum; value ranges from 0.77-1.28. The data set is classed as toxicity, organism-based. In outline: as §3
Data set [24] has as its system Rattus norvegicus. Kind of data set: Inhibition of mast cell degranulation was assessed in female albino rats at a dose of 45 umol/kg iv administration. The data set is classed as functional.
The test system of data set [25] is Rattus norvegicus. Kind of data set: Rat PCA Test(50% inhibition of spot areas)in the female albino rats after oral administration in 10% aqueous acacia gum;Value ranges from (2-34). Type of data set: functional. The note with it: read-out: ID50 (the source's name). Put shortly:
as §6

Data set [26] concerns Rattus norvegicus. As to the kind of experiment: Rat PCA Test(50% inhibition of spot areas)in the female albino rats after oral administration in 10% aqueous acacia gum; Value ranges from (60-123). Type of data set: functional. To be noted: read-out: ID50 (the source's name). Put shortly:
as §6

A short description of data set [27]: In vivo toxic effect was determined in mouse after intraperitoneal administration with 10% aqueous acacia gum; value ranges from 0.67-1.21. The data set is classed as toxicity, organism-based. To be noted: ip. In outline:
as §2

One may read the LD50 as the dose expected to kill half of the subjects tested. With `CC1CN(c2ccccn2)CCN1CCC(=O)Nc1ccc([N+](=O)[O-])cc1.Cl.Cl` (stereo not given), in the data set with Rattus norvegicus [1], the ED50 came out at 61 µmol/kg. In addition, the LD50 in [2] was found to be 420 µmol/kg; in [3], 1200 µmol/kg.
`Cc1cccc(C)c1NC(=O)CN1CCN(c2ccccn2)CC1` displayed an ID75 in the data set with Cavia porcellus [4] above 24 µM/kg. Also, in data set [5], the LD50 is 900 µmol/kg. Also, the ED50 in the data set on Rattus norvegicus [6] is 123 µmol/kg.
A word on the inhibition in vivo: it is the percentage by which the read-out fell short of the control. High values mean a response far below the control, low ones a response near the control. Molecule `CC1CN(c2ccccn2)CCN1CCC(=O)Nc1ccc(N)cc1.Cl` (stereo not given) gave an inhibition in vivo at 45 µmol/kg with Rattus norvegicus [7] of 14%. Besides, the ID75 in the data set with Cavia porcellus [4] turned out to be 0.59 µM/kg. Also, the ED50 turned out to be 35 µmol/kg in the data set with Rattus norvegicus [8] and 92 µmol/kg in the data set on Rattus norvegicus [9]. In addition, the LD50 was 2970 µmol/kg in data set [10] and 1190 µmol/kg in [11].
`Cl.Cl.O=C(CCN1CCN(c2ccccn2)CC1)Nc1ccc([N+](=O)[O-])cc1` gave an ID75 in the data set on Cavia porcellus [4] of 0.94 µM/kg. For the same molecule, the figures for the LD50 in [12] and in data set [13] were 470 µmol/kg and 810 µmol/kg, respectively.
As to `O=C([O-])c1cc(=O)c2c(OCC(O)COc3cccc4oc(C(=O)[O-])cc(=O)c34)cccc2o1.[Na+].[Na+]` [CROMOLYN SODIUM], the inhibition in vivo at 43 µmol/kg in the data set on Rattus norvegicus [14] amounted to 83%. In addition, the ID75 with Cavia porcellus [15] is above 21 µM/kg. The ED50 was 60 µmol/kg in the data set with Rattus norvegicus [16] and above 640 µmol/kg in the data set with Rattus norvegicus [17]. The LD50 in data set [18] is above 6410 µmol/kg; in the data set on Mus musculus, “Not Active”.
Consider `CNC(=O)Nc1ccc(NC(=O)CCN2CCN(c3ccccn3)CC2)cc1.Cl.Cl`, for which the inhibition in vivo at 43 µmol/kg with Rattus norvegicus [14] was found to be 0%. The ID75 in the data set on Cavia porcellus [4] is 0.29 µM/kg. The ED50 in the data set on Rattus norvegicus [19] was 109 µmol/kg; in the data set with Rattus norvegicus [17] it was above 220 µmol/kg. In data set [18], the LD50 is above 6500 µmol/kg.
As to `CCOc1ccc(NC(=O)CCN2CCN(c3ccccn3)CC2)cc1.Cl.Cl`, in the data set on Rattus norvegicus [20], the inhibition in vivo at 26 µmol/kg was determined as 0%. This molecule registered an ID75 in the data set on Cavia porcellus [4] of 0.14 µM/kg. Also, in the data set with Rattus norvegicus [21], the ED50 worked out at 37 µmol/kg. Besides, the LD50 in data set [22] was determined as 690 µmol/kg; in [23] it was 920 µmol/kg.
In the data set with Rattus norvegicus [24], `Cc1cccc(C)c1NC(=O)CCN1CCN(c2ccccn2)CC1` gave an inhibition in vivo at 45 µmol/kg of 27%. The ED50 with Rattus norvegicus [25] was found to be 8 µmol/kg; in the data set with Rattus norvegicus [26], 86 µmol/kg. This molecule also had an LD50 in data set [27] of 810 µmol/kg.

The record behind these values is ChEMBL document CHEMBL1123658, “1-(2-pyridinyl)piperazine derivatives with antianaphylactic, antibronchospastic, and mast cell stabilizing activities” (J Med Chem, 1987).
